Source: PMC5903480 (Drug Design, Development and Therapy, 2018)

Experiments:
[1] = Tolerability: adverse events in healthy male volunteers; assay type: in vivo, human; details: multiple oral doses over 10 days, healthy male subjects
Summary of the method: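 Healthy Korean men took the single or combined drugs once daily for 10 days in a 3-period crossover. Monitoring ran throughout and covered vital signs, 12-lead ECG, hematology, blood chemistry, urinalysis and physical examinations. AEs were recorded by symptom, duration, intensity, drug relationship, outcome and seriousness. Counts are subjects (events); frequencies were compared by Fisher's exact test.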

[2] = Steady-state plasma pharmacokinetics of free and total ezetimibe; assay type: in vivo, human
Summary of the method: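 Ezetimibe 10 mg was given orally once daily for 10 days, alone or with rosuvastatin 20 mg, fasted, in a crossover. EDTA plasma was sampled 0–72 h after the day-10 dose. LC-MS/MS (ezetimibe-d4 internal standard) measured free and total (free plus glucuronide) ezetimibe; LLOQ was 0.2 and 0.5 ng/mL. Analysis was non-compartmental on actual times, with t1/2 as ln(2)/λz. Log-transformed Cmax,ss and AUCτ,ss were compared by ANOVA as geometric mean ratios with 90% CI.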

[3] = healthy subjects, 7 day-dosing, coadministration with rosuvastatin; cited from earlier work
[4] = single-dose 20 mg ezetimibe; cited from earlier work
[5] = tested on: plasma cholesterol; details: in humans; cited from earlier work
[6] = tested on: LDL-C; details: ezetimibe administered with atorvastatin; cited from earlier work
[7] = tested on: LDL-C; details: volunteers with hypercholesterolemia, n=8 per group, ezetimibe 10 mg; cited from earlier work
[8] = tested on: cholesterol absorption; details: rat model; cited from earlier work

Structure (SMILES)	tolerability [1]	amount of free ezetimibe in the body ([2]; relative to conjugate/total ezetimibe) [%]	90% CI of geometric mean ratio for Cmax,ss of free ezetimibe ([2]; single versus combination treatment, exception to 0.80–1.25)	90% CI of AUCmax,ss ratio of free ezetimibe on coadministration [3]	90% CI of Cmax,ss ratio of free ezetimibe on coadministration [3]	AEs and physical examinations [4]	Cmax,ss of free ezetimibe [4] [ng/mL]	reduction of plasma cholesterol [5]	additional reductions in LDL-C levels [6]	subjects achieving a 35%–50% reduction of LDL-C [7]	cholesterol absorption inhibiting activity (relative potency) [8]
CC(C)c1nc(N(C)S(C)(=O)=O)nc(-c2ccc(F)cc2)c1/C=C/[C@@H](O)C[C@@H](O)CC(=O)O [Rosuvastatin]	well tolerated										
O=C1[C@H](CC[C@H](O)c2ccc(F)cc2)[C@@H](c2ccc(O)cc2)N1c1ccc(F)cc1 [Ezetimibe]	well tolerated	< 8	1.038–1.346	1.094–1.341	0.994–1.285	no AEs or clinically significant changes	5.2	15%–20%	12%–19%	1 of 8	
O=C(O)[C@H]1O[C@@H](Oc2ccc([C@@H]3[C@@H](CC[C@H](O)c4ccc(F)cc4)C(=O)N3c3ccc(F)cc3)cc2)[C@H](O)[C@@H](O)[C@@H]1O [ezetimibe glucuronide]											more potent than ezetimibe
